Tested on: H4IIE cells
Assay: CeeTox membrane toxicity
Conditions: 24 hr, α-GST leakage

Row | SMILES | MemTox TC50 [µM]
1 | CCc1ccc2oc(-c3ccc(O)c(O)c3)c(O)c(=O)c2c1 [CSMC-9, 6-ethyl-3,3',4'-trihydroxy flavone] | >300
2 | Cc1cc(O)c(C(=O)/C=C/c2ccc(O)c(O)c2)cc1C [CSMC-10, 4',5'-dimethyl-2',3,4-trihydroxychalcone] | >300
3 | Cc1ccc2oc(-c3ccc(O)c(O)c3)c(O)c(=O)c2c1 [CSMC-11, 6-methyl-3,3',4'-trihydroxy flavone] | >300

Biological target: CYP3A4 (Homo sapiens, UniProt P08684)
Assay: Cloe Screen Cytochrome P450 Inhibition assay
Assay type: in vitro ADME
Conditions: not given

CYP3A4, sequence (P08684 2-503): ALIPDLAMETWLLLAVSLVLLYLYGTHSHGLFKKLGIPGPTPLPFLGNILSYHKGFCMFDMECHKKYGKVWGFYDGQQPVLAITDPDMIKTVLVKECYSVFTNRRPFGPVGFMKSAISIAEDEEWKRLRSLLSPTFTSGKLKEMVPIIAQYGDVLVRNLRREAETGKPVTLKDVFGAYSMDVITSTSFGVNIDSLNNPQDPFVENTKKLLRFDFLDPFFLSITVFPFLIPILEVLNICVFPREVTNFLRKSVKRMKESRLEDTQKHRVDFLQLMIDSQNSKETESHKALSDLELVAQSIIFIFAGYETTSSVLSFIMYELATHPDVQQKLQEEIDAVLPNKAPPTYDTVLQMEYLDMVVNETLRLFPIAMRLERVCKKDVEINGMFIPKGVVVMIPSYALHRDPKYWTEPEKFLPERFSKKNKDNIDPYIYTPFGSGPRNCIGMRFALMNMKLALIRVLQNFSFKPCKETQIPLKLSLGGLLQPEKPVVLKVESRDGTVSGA

Row | SMILES | IC50 [µM]
4 | CCc1ccc2oc(-c3ccc(O)c(O)c3)c(O)c(=O)c2c1 [CSMC-9, 6-ethyl-3,3',4'-trihydroxy flavone] | > 10
5 | Cc1cc(O)c(C(=O)/C=C/c2ccc(O)c(O)c2)cc1C [CSMC-10, 4',5'-dimethyl-2',3,4-trihydroxychalcone] | > 10
6 | Cc1ccc2oc(-c3ccc(O)c(O)c3)c(O)c(=O)c2c1 [CSMC-11, 6-methyl-3,3',4'-trihydroxy flavone] | > 10

Tested on: Caspase 3
Assay: CeeTox apoptosis
Assay type: cell-based, rat
Conditions: H4IIE cells, dose at which the index was seen

Row | SMILES | Caspase 3 Activity (Index/Dose): dose
7 | CCc1ccc2oc(-c3ccc(O)c(O)c3)c(O)c(=O)c2c1 [CSMC-9, 6-ethyl-3,3',4'-trihydroxy flavone] | 300
8 | Cc1cc(O)c(C(=O)/C=C/c2ccc(O)c(O)c2)cc1C [CSMC-10, 4',5'-dimethyl-2',3,4-trihydroxychalcone] | 100
9 | Cc1ccc2oc(-c3ccc(O)c(O)c3)c(O)c(=O)c2c1 [CSMC-11, 6-methyl-3,3',4'-trihydroxy flavone] | 300

Same assay, conditions: H4IIE cells, index of RFU

Row | SMILES | Caspase 3 Activity (Index/Dose): index
10 | CCc1ccc2oc(-c3ccc(O)c(O)c3)c(O)c(=O)c2c1 [CSMC-9, 6-ethyl-3,3',4'-trihydroxy flavone] | 1 (0–200 = 1)
11 | Cc1cc(O)c(C(=O)/C=C/c2ccc(O)c(O)c2)cc1C [CSMC-10, 4',5'-dimethyl-2',3,4-trihydroxychalcone] | 1 (0–200 = 1)
12 | Cc1ccc2oc(-c3ccc(O)c(O)c3)c(O)c(=O)c2c1 [CSMC-11, 6-methyl-3,3',4'-trihydroxy flavone] | 1 (0–200 = 1)

Tested on: S. typhimurium TA989
Assay: Ames test for mutagenicity, frame-shift strain
Assay type: cell-based
Conditions: first TA98 column, with S9, up to 10 μM

Row | SMILES | TA98+S9
13 | CCc1ccc2oc(-c3ccc(O)c(O)c3)c(O)c(=O)c2c1 [CSMC-9, 6-ethyl-3,3',4'-trihydroxy flavone] | Negative (Not mutagenic < 10 μM (NEGATIVE))
14 | Cc1cc(O)c(C(=O)/C=C/c2ccc(O)c(O)c2)cc1C [CSMC-10, 4',5'-dimethyl-2',3,4-trihydroxychalcone] | Negative (Not mutagenic < 10 μM (NEGATIVE))
15 | Cc1ccc2oc(-c3ccc(O)c(O)c3)c(O)c(=O)c2c1 [CSMC-11, 6-methyl-3,3',4'-trihydroxy flavone] | Negative (Not mutagenic < 10 μM (NEGATIVE))

Same assay, conditions: first TA98 column, without S9, up to 10 μM

Row | SMILES | TA98−S9
16 | CCc1ccc2oc(-c3ccc(O)c(O)c3)c(O)c(=O)c2c1 [CSMC-9, 6-ethyl-3,3',4'-trihydroxy flavone] | Negative (Not mutagenic < 10 μM (NEGATIVE))
17 | Cc1cc(O)c(C(=O)/C=C/c2ccc(O)c(O)c2)cc1C [CSMC-10, 4',5'-dimethyl-2',3,4-trihydroxychalcone] | Negative (Not mutagenic < 10 μM (NEGATIVE))
18 | Cc1ccc2oc(-c3ccc(O)c(O)c3)c(O)c(=O)c2c1 [CSMC-11, 6-methyl-3,3',4'-trihydroxy flavone] | Negative (Not mutagenic < 10 μM (NEGATIVE))

Biological target: CYP2C19 (Homo sapiens, UniProt P33261)
Sequence (P33261 whole entry): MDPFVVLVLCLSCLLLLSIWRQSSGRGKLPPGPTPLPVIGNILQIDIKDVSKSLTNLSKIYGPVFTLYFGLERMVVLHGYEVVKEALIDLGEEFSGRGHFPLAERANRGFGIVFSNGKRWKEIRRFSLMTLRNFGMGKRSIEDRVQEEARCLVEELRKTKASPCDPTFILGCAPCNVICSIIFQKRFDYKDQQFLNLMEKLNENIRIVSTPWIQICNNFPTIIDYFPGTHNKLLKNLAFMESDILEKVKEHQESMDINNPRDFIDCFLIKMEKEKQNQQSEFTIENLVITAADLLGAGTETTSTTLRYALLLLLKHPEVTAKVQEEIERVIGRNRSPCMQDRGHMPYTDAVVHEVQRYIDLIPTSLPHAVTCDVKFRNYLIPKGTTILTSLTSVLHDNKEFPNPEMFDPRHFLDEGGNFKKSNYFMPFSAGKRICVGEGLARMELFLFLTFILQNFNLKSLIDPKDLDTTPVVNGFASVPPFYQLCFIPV
Assay: Cloe Screen Cytochrome P450 Inhibition assay
Assay type: in vitro ADME
Conditions: not given

Row | SMILES | IC50 [µM]
19 | CCc1ccc2oc(-c3ccc(O)c(O)c3)c(O)c(=O)c2c1 [CSMC-9, 6-ethyl-3,3',4'-trihydroxy flavone] | > 10
20 | Cc1cc(O)c(C(=O)/C=C/c2ccc(O)c(O)c2)cc1C [CSMC-10, 4',5'-dimethyl-2',3,4-trihydroxychalcone] | > 10
21 | Cc1ccc2oc(-c3ccc(O)c(O)c3)c(O)c(=O)c2c1 [CSMC-11, 6-methyl-3,3',4'-trihydroxy flavone] | > 10

Biological target: CYP2D6 (Homo sapiens, UniProt P10635)
Sequence (P10635 whole entry): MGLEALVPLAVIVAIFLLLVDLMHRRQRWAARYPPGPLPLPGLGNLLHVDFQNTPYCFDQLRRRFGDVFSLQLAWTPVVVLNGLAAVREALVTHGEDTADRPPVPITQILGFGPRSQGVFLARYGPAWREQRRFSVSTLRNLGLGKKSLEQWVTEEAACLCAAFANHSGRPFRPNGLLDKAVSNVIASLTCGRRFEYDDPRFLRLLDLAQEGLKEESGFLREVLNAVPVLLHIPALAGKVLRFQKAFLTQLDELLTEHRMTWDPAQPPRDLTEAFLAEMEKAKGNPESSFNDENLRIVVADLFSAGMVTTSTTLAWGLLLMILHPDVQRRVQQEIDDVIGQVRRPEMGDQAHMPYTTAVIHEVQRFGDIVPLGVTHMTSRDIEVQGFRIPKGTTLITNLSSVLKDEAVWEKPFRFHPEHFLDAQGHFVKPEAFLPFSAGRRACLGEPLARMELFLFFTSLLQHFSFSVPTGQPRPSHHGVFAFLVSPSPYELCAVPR
Assay: Cloe Screen Cytochrome P450 Inhibition assay
Assay type: in vitro ADME
Conditions: not given
Summary of the method: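 Run blinded. […] Metabolite formation was monitored by LC-MS/MS. IC50 was calculated from the decrease in metabolite formation relative to vehicle control. Quinidine served as positive control inhibitor.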

Row | SMILES | IC50 [µM]
22 | CCc1ccc2oc(-c3ccc(O)c(O)c3)c(O)c(=O)c2c1 [CSMC-9, 6-ethyl-3,3',4'-trihydroxy flavone] | > 10
23 | Cc1cc(O)c(C(=O)/C=C/c2ccc(O)c(O)c2)cc1C [CSMC-10, 4',5'-dimethyl-2',3,4-trihydroxychalcone] | > 10
24 | Cc1ccc2oc(-c3ccc(O)c(O)c3)c(O)c(=O)c2c1 [CSMC-11, 6-methyl-3,3',4'-trihydroxy flavone] | > 10

Tested on: H4IIE cells
Assay: CeeTox cellular ATP content
Conditions: 24 hr

Row | SMILES | ATP TC50 [µM]
25 | CCc1ccc2oc(-c3ccc(O)c(O)c3)c(O)c(=O)c2c1 [CSMC-9, 6-ethyl-3,3',4'-trihydroxy flavone] | 80
26 | Cc1cc(O)c(C(=O)/C=C/c2ccc(O)c(O)c2)cc1C [CSMC-10, 4',5'-dimethyl-2',3,4-trihydroxychalcone] | 75
27 | Cc1ccc2oc(-c3ccc(O)c(O)c3)c(O)c(=O)c2c1 [CSMC-11, 6-methyl-3,3',4'-trihydroxy flavone] | 52

Biological target: CYP2C9 (Homo sapiens, UniProt P11712)
Sequence (P11712 whole entry): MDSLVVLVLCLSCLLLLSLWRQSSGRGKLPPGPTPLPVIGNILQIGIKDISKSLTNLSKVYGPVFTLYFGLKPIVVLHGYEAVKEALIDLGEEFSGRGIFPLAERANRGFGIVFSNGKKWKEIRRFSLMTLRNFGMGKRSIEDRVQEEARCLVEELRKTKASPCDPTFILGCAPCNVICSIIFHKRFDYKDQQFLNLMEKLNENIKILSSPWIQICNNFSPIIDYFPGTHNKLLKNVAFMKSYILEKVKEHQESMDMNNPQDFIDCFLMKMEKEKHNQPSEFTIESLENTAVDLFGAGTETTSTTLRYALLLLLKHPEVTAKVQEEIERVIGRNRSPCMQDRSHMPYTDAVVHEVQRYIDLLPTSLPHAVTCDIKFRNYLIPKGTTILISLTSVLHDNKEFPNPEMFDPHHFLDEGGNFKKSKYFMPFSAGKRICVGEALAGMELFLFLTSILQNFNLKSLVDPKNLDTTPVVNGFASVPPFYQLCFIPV
Assay: Cloe Screen Cytochrome P450 Inhibition assay
Assay type: in vitro ADME
Conditions: not given

Row | SMILES | IC50 [µM]
28 | CCc1ccc2oc(-c3ccc(O)c(O)c3)c(O)c(=O)c2c1 [CSMC-9, 6-ethyl-3,3',4'-trihydroxy flavone] | > 10
29 | Cc1cc(O)c(C(=O)/C=C/c2ccc(O)c(O)c2)cc1C [CSMC-10, 4',5'-dimethyl-2',3,4-trihydroxychalcone] | > 10
30 | Cc1ccc2oc(-c3ccc(O)c(O)c3)c(O)c(=O)c2c1 [CSMC-11, 6-methyl-3,3',4'-trihydroxy flavone] | > 10

Tested on: 8-Isoprostane (8-ISO)
Assay: CeeTox lipid peroxidation measured as 8-isoprostane
Conditions: H4IIE cells, 8-ISO score

Row | SMILES | Membrane Lipid Peroxidation
31 | CCc1ccc2oc(-c3ccc(O)c(O)c3)c(O)c(=O)c2c1 [CSMC-9, 6-ethyl-3,3',4'-trihydroxy flavone] | 0
32 | Cc1cc(O)c(C(=O)/C=C/c2ccc(O)c(O)c2)cc1C [CSMC-10, 4',5'-dimethyl-2',3,4-trihydroxychalcone] | 2 (2 = Concentration related increase with maximum values ≥ 15 pg/mL)
33 | Cc1ccc2oc(-c3ccc(O)c(O)c3)c(O)c(=O)c2c1 [CSMC-11, 6-methyl-3,3',4'-trihydroxy flavone] | 0

Tested on: H4IIE cells
Assay: CeeTox cell mass
Conditions: 24 hr

Row | SMILES | Cell Mass TC50 [µM]
34 | CCc1ccc2oc(-c3ccc(O)c(O)c3)c(O)c(=O)c2c1 [CSMC-9, 6-ethyl-3,3',4'-trihydroxy flavone] | 82
35 | Cc1cc(O)c(C(=O)/C=C/c2ccc(O)c(O)c2)cc1C [CSMC-10, 4',5'-dimethyl-2',3,4-trihydroxychalcone] | 86
36 | Cc1ccc2oc(-c3ccc(O)c(O)c3)c(O)c(=O)c2c1 [CSMC-11, 6-methyl-3,3',4'-trihydroxy flavone] | >300

Biological target: T1, CYP1A2 (Homo sapiens, UniProt P05177)
T1 sequence (P05177 1-516): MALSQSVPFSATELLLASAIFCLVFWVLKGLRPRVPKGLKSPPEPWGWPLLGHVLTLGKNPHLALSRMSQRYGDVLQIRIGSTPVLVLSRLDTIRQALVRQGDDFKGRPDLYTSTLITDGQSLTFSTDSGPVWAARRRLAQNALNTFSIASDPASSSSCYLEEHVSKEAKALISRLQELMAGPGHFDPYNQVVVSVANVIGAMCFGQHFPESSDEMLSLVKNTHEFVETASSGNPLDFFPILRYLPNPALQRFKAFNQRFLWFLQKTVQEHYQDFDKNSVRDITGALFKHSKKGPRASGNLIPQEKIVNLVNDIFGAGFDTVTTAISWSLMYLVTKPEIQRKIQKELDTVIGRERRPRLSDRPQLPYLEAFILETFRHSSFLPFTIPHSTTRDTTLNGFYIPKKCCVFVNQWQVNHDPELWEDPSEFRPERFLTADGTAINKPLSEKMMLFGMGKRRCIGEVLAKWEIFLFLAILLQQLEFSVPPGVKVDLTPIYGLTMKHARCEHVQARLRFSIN
Assay: Cloe Screen Cytochrome P450 Inhibition assay
Assay type: in vitro ADME
Conditions: not given

Row | SMILES | IC50 [µM]
37 | CCc1ccc2oc(-c3ccc(O)c(O)c3)c(O)c(=O)c2c1 [CSMC-9, 6-ethyl-3,3',4'-trihydroxy flavone] | 11.6
38 | Cc1cc(O)c(C(=O)/C=C/c2ccc(O)c(O)c2)cc1C [CSMC-10, 4',5'-dimethyl-2',3,4-trihydroxychalcone] | 6.99
39 | Cc1ccc2oc(-c3ccc(O)c(O)c3)c(O)c(=O)c2c1 [CSMC-11, 6-methyl-3,3',4'-trihydroxy flavone] | > 25

Same assay, conditions: classified from IC50

Row | SMILES | CYP1A2 inhibition classification
40 | Cc1cc(O)c(C(=O)/C=C/c2ccc(O)c(O)c2)cc1C [CSMC-10, 4',5'-dimethyl-2',3,4-trihydroxychalcone] | moderate inhibition

Tested on: P-glycoprotein (PgP)
Assay: P-glycoprotein
Assay type: cell-based, rat
Conditions: H4IIE cells, MTT, 24 hr, single exposure concentration (20 or 50 μM), without CSA

Row | SMILES | % Control(Compound) [% Control]
41 | CCc1ccc2oc(-c3ccc(O)c(O)c3)c(O)c(=O)c2c1 [CSMC-9, 6-ethyl-3,3',4'-trihydroxy flavone] | 97.0
42 | Cc1cc(O)c(C(=O)/C=C/c2ccc(O)c(O)c2)cc1C [CSMC-10, 4',5'-dimethyl-2',3,4-trihydroxychalcone] | 73.4
43 | Cc1ccc2oc(-c3ccc(O)c(O)c3)c(O)c(=O)c2c1 [CSMC-11, 6-methyl-3,3',4'-trihydroxy flavone] | 80.3

Tested on: Intracellular glutathione (GSH)
Assay: CeeTox intracellular glutathione
Conditions: H4IIE cells

Row | SMILES | Total GSH TC50 [µM]
44 | CCc1ccc2oc(-c3ccc(O)c(O)c3)c(O)c(=O)c2c1 [CSMC-9, 6-ethyl-3,3',4'-trihydroxy flavone] | 149
45 | Cc1cc(O)c(C(=O)/C=C/c2ccc(O)c(O)c2)cc1C [CSMC-10, 4',5'-dimethyl-2',3,4-trihydroxychalcone] | 144
46 | Cc1ccc2oc(-c3ccc(O)c(O)c3)c(O)c(=O)c2c1 [CSMC-11, 6-methyl-3,3',4'-trihydroxy flavone] | >300

Tested on: H4IIE cells
Assay: not given
Assay type: cell-based
Conditions: 24 hr

Row | SMILES | MTT TC50 [µM]
47 | CCc1ccc2oc(-c3ccc(O)c(O)c3)c(O)c(=O)c2c1 [CSMC-9, 6-ethyl-3,3',4'-trihydroxy flavone] | 81
48 | Cc1cc(O)c(C(=O)/C=C/c2ccc(O)c(O)c2)cc1C [CSMC-10, 4',5'-dimethyl-2',3,4-trihydroxychalcone] | 83
49 | Cc1ccc2oc(-c3ccc(O)c(O)c3)c(O)c(=O)c2c1 [CSMC-11, 6-methyl-3,3',4'-trihydroxy flavone] | >300

Tested on: P-glycoprotein (MDR1)
Assay: BBB penetration
Assay type: in vitro ADME, canine
Conditions: dog, MDCK-MDR1
Summary of the method: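 MDCK cells transfected with human MDR1 (P-gp) were grown to a confluent monolayer over 4 days. Test compound was added apically, and A→B transport was followed over 60 min; B→A transport was also measured. Compound on each side was quantified by GC/MS. Papp was calculated for both directions, and efflux ratio = Papp B→A/Papp A→B. High BBB potential: Papp A→B ≥3.0×10⁻⁶ cm/s and efflux <3.0.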

Row | SMILES | Papp A→B at 60 min [×10⁻⁶ cm/s] | efflux ratio at 60 min
50 | CCc1ccc2oc(-c3ccc(O)c(O)c3)c(O)c(=O)c2c1 [CSMC-9, 6-ethyl-3,3',4'-trihydroxy flavone] | 40.9 | 0.19
51 | Cc1ccc2oc(-c3ccc(O)c(O)c3)c(O)c(=O)c2c1 [CSMC-11, 6-methyl-3,3',4'-trihydroxy flavone] | 6.67 | 0.12

From publication PMC3653324 (Translational stroke research, 2012)
